In the library only some 1.5% were active in any assay of this set; here they are far more common.
SIAE primary = blocks human sialic acid acetylesterase | AID 1053197 | Q9HAT2 | SIAE FP-Rh probe binding, fluorescence polarization | inhibition, % at 9.66 µM | hit rate 0.69% among 370,000;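 active = inhibition above a cutoff: mean of compounds within the control limits plus 3 SD of those, cut at about 17% in these data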;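 also: 0% = plate median of compound wells and 100% = probe without SIAE protein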
ABHD4 inh = inhibitors of mouse ABHD4; hit rate 0.54% among 370,000; inhibition, % at 8.92 µM; AID 720543; purified mABHD4, FP-Rh probe fluorescence polarization; Q8VD66;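 active = inhibition exceeding the mean over every tested compound plus 3 SD, cut at about 30% in these data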;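 also: 0% = plate median of compound wells and 100% = S159A mutant with DMSO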
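Test system: mABHD4 protein | Buffer or medium: HEPES pH 7.0 buffer, 150 mM NaCl, 0.01% Pluronic F-127 | Probe or stimulus: FP-Rh fluorescent activity-based probe, added after compound pre-incubation | Timing: Pre-incubation 45 min, probe exposure 60 min, at 25 °C | Technique: Fluorescence polarization, excitation 525 nm, emission 598 nm, BODIPY TMR filters | Repeats: Single well per compound (singlicate)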
DAGLB inh = blocks human DAGLB lipase activity. hit rate 0.059% among 340,000. HEK293T DAGLB membrane lysate, EnzChek fluorogenic substrate. inhibition, % at 5.17 µM. Q8NCG7; in the data active = inhibition above about 34%;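 also: 0% = enzyme with vehicle and 100% = wells lacking enzyme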
Target sequence (Q8NCG7 whole entry, looked up): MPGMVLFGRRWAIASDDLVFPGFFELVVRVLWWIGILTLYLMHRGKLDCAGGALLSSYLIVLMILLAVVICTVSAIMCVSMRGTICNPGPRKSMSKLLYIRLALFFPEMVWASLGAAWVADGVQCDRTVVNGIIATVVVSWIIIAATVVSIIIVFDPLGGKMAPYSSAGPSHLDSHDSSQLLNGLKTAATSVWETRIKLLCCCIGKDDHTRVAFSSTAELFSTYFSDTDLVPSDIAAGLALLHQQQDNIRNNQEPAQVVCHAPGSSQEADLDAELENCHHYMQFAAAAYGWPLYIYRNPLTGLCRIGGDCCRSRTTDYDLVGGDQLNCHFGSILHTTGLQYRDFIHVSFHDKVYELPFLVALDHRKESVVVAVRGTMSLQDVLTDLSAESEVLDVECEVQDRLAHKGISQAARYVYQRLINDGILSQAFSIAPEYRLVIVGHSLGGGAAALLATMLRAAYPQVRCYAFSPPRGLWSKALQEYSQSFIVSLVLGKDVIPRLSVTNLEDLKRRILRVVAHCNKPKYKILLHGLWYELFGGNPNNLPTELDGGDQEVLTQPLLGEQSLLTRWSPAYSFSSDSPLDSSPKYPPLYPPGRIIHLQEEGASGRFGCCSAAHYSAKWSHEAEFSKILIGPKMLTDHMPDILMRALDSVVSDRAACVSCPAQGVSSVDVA
TCR-CD3 inh = human TCR-CD3 binding inhibition | hit rate 0.37% among 360,000 | TAMRA-labeled TCR probe fluorescence, biochemical | inhibition, % at 9.4 µM; in the data active = inhibition above about 19%;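 also: recombinant mutant TCR 2C K166C tagged with TAMRA read by polarization; 0% = receptor in buffer alone and 100% = receptor with positive control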
HTRA1 inh = inhibitors of human serine peptidase HTRA1. recombinant HTRA1, FP-rhodamine activity-based probe, fluorescence polarization. hit rate 0.5% among 340,000. inhibition, % at 5.96 µM. AID 504803. Q92743; in the data active = inhibition above about 36%;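 also: 0% = enzyme with DMSO and 100% = wells lacking enzyme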
SIAE confirm = human SIAE inhibition, confirmation; shares compounds with SIAE primary; SIAE FP-Rh activity-based probe, fluorescence polarization; inhibition, % at 9.66 µM; hit rate 13% among 2,300;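 active = mean inhibition of the replicates above the hit cutoff set in the primary screen, cut at about 17% in these data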;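 also: 0% = SIAE with DMSO and probe and 100% = probe without SIAE; inhibitors lower polarization as more probe stays unbound to SIAE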
Active calls of the source: *; . = no result shown.

SMILES | SIAE primary | ABHD4 inh | DAGLB inh | TCR-CD3 inh | HTRA1 inh | SIAE confirm
Cc1onc(-c2c(F)cccc2Cl)c1-c1ncc(-c2ccc(Cl)cc2)o1 | -5 | -1 | . | -3 | . | .
CCC(NC(=O)CN1CCN(c2cccc(OC)c2)CC1)c1ccccc1 (configuration not stated) | -1 | 2 | . | . | . | .
Cc1c(Br)c(=O)oc2c(Br)c(O)ccc12 | -4 | 2 | 2 | 2 | 1 | .
CCn1c2ccccc2c2cc(NC(=O)c3ccc(C)c([N+](=O)[O-])c3)ccc21 | 21* | 0 | -2 | -1 | -2 | -4
Cc1nnsc1C(=O)N/N=C/c1ccccc1 | 3 | 3 | 1 | 4 | -1 | .
CCOC(=O)N1CCN(C(=O)COc2cccc3c2CCN(CC)C3=O)CC1 | 20* | 2 | 1 | -4 | -3 | -1
COc1cccc(NC(=O)C2CCCN2C(=O)NC2CCC(C)CC2)c1 (configuration not stated) | -1 | 2 | . | . | . | .
NC(=O)c1ncn([C@@H]2O[C@H](C(=O)N[C@H](Cc3c[nH]c4ccccc34)C(=O)N3CCN(C(=O)N4CCOCC4)CC3)[C@@H](O)[C@H]2O)n1 | 52* | 9 | . | 2 | . | 33*
CC(=O)Nc1ccc(O)cc1[N+](=O)[O-] | 20* | -4 | -3 | -2 | -1 | -3
CC(C)CCn1c(COc2ccccc2)n[nH]c1=S | 20* | -7 | -3 | 3 | 4 | 3
Cc1ncc(CSc2nc3ccccc3[nH]2)c(N)n1 | -2 | 2 | 2 | -2 | 3 | .
COC1=C(Br)C(=O)c2ncccc2C1=O | 22* | 11 | -16 | 3 | 18 | -1
CN(c1ccccc1)S(=O)(=O)c1cccc(C(=O)NCCc2ccc(O)c(O)c2)c1 | 17* | 28 | 2 | -3 | 25 | 2
Cc1onc(-c2ccccc2)c1C(=O)NCC1CCN(C(=O)C(=O)c2cccs2)CC1 | 4 | -2 | . | -1 | . | .
Cn1c(=S)c2[nH]c(SCCN3CCCC3)nc2n(C)c1=O | 10 | 3 | -1 | -7 | 7 | .
Cc1cc(Cl)ccc1NC(=O)CN1CCCC1 | 23* | 4 | -1 | 9 | -5 | 1
O=C(Nc1ccccc1Oc1ccccc1)NC1CCCCN(Cc2cccc(Cl)c2)C1=O (configuration not stated) | -1 | -2 | . | . | . | .
COc1ccc(CCNC(=O)C/C(C)=N/NC(=O)c2ccc([N+](=O)[O-])cc2Cl)cc1OC | 17* | -4 | 3 | -8 | -1 | 6
CC(=O)N(C)c1ccc(NC(=S)Nc2cccc3ccccc23)cc1 | -12 | 7 | 1 | 5 | 9 | .
Cn1c(SCc2ccc(F)cc2)nnc1-c1cnccn1 | -4 | 3 | 2 | -5 | 2 | .
CCCS(=O)(=O)NC(=O)C1(C)CCN(C(=O)CSc2ccccc2)C1 (configuration not stated) | 20* | 5 | . | -5 | . | 0
COc1ccc(Nc2ncnc3sc(-c4ccccc4)cc23)cc1 | 33* | 1 | -3 | -9 | -20 | 1
CCc1ccccc1N(CC(=O)N/N=C/c1ccc(OC(=O)OC)c(OC)c1)S(C)(=O)=O | 6 | -4 | -2 | -2 | 2 | .
CCCCc1c(-c2ccccc2OC)ncn1Cc1ccc([N+](=O)[O-])cc1 | 0 | 10 | . | -2 | . | .
Nc1ncnc2c1ncn2[C@@H]1O[C@H](C(=O)N2CCC[C@@H]2C(=O)OCc2ccccc2)[C@@H](O)[C@H]1O | 28* | -6 | . | 11 | . | 19*
SMILES | SIAE primary | ABHD4 inh | DAGLB inh | TCR-CD3 inh | HTRA1 inh | SIAE confirm
CCCCCCCCN1C(=O)[C@@H](CC(=O)N2CCOCC2)C[C@@]2(C(=O)OC)C1=C[C@H](C(C)(C)C)O[C@@H]2C | -1 | -7 | . | 1 | . | .
Cc1cc(Nc2ccccc2)nc(NCc2ccccc2)n1 | -5 | 21 | 1 | -4 | -11 | .
COc1ccc(-n2nnnc2C2c3ccccc3C(=O)N2C2CCN(Cc3ccccc3)CC2)cc1 (configuration not stated) | 21* | 2 | . | 5 | . | 4
CCCC/C=C1/C(c2ccccc2)N(Cc2ccc(OC)cc2OC)C2=NC(c3ccccc3)CC(=O)N21 (configuration not stated) | 1 | -4 | . | . | . | .
C#CCNC(=O)C[C@H]1C[C@@]2(C(=O)OC)C(=C[C@H](COCc3ccccc3)O[C@@H]2C)N(CCC2=CCCCC2)C1=O | 6 | -4 | . | 7 | . | .
O=C1[C@@H]2CSCN2C(=O)CN1Cc1ccccc1F | 19* | 0 | 0 | 2 | -1 | 3
Oc1ccc(O)c(Cc2nc3ccccc3[nH]2)c1 | 19* | 11 | -1 | 0 | 7 | 3
O=C(NC(=S)Nc1cccc(NC(=O)c2ccccc2)c1)c1cccc([N+](=O)[O-])c1 | 63* | -7 | -4 | -5 | -62 | -16
CCOC(=O)c1ccccc1NC(=O)COC(=O)CCC(=O)c1ccc(C)cc1 | 20* | 4 | -10 | -5 | -11 | -4
O=c1c2ccccc2oc2cc(Br)ccc12 | 20* | 2 | -6 | 2 | -14 | 4
CCCCNC(=S)N/N=C/c1cccc(OCC)c1O | 2 | 5 | 7 | 6 | 17 | .
O=C(NCC(c1ccco1)N1CCc2ccccc21)c1ccccc1 (configuration not stated) | 23* | 2 | 1 | -4 | 4 | 3
Cc1nc2ccccc2n1CCC(=O)O | -5 | 6 | 1 | -2 | 0 | .
COc1ccc(NC(=O)CSc2ccc(-c3ccco3)nn2)cc1OC | 18* | 2 | 1 | 2 | 5 | -2
COC(=O)Cc1nnn2c1[C@H](C)[C@H](C(C)(C)C)OCC2 | 0 | 6 | . | 5 | . | .
O=C(Nc1cccc(Cl)c1)c1ccccc1 | -1 | 5 | -3 | -3 | -12 | .
O=C(CN1C(=O)CCSc2ccccc21)Nc1ccc(Cl)cc1 | 0 | 2 | . | . | . | .
COc1ccccc1C=NNC(=O)NN=Cc1ccccc1OC | -3 | -3 | 2 | 2 | -13 | .
O=c1c(-c2ccc(O)cc2)coc2cc(O)cc(O)c12 | -6 | 2 | -5 | -8 | -2 | .
O=C(NC1CC1)c1c(O)c2ccccc2[nH]c1=O | 7 | 6 | 0 | 6 | 1 | .
O=C(OCc1cn(Cc2ccc(C(F)(F)F)cc2)nn1)N1CCOCC1 | -2 | 1 | . | . | . | .
CCN1CCN(c2ccc(NC(=O)COc3ccc(Cl)cc3C)cc2)CC1 | 4 | 0 | 0 | 9 | 10 | .
Cc1ccc2nc(-c3cccc(N)c3)[nH]c2c1 | 3 | 6 | 1 | 6 | -1 | .
Nc1ccn([C@@H]2O[C@H](C(=O)N[C@H](Cc3ccccc3)C(=O)N3CCC(F)(F)CC3)[C@@H](O)[C@H]2O)c(=O)n1 | 45* | 5 | . | 3 | . | 53*
Oc1ccc(/C=N/Nc2ncnc3nc[nH]c23)cc1 | 18* | 2 | -3 | 3 | 4 | -2
